Screening results: PubChem, The Scripps Research Institute Molecular Screening Center
A selection: hits, their analogues and other compounds. The true share with any hit is near 2.3%.
ADAM17 inh: inhibitors of human ADAM17; P78536; recombinant ADAM17, EDANS/DABCYL FRET peptide cleavage; inhibition, % at 6.95 µM; hit rate 0.83% among 370,000;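 active means inhibition above the mean of compounds lying between control limits plus 3 SD, set per campaign, cut at about 8.5% in these data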
Target sequence (P78536 215-824 limits assumed): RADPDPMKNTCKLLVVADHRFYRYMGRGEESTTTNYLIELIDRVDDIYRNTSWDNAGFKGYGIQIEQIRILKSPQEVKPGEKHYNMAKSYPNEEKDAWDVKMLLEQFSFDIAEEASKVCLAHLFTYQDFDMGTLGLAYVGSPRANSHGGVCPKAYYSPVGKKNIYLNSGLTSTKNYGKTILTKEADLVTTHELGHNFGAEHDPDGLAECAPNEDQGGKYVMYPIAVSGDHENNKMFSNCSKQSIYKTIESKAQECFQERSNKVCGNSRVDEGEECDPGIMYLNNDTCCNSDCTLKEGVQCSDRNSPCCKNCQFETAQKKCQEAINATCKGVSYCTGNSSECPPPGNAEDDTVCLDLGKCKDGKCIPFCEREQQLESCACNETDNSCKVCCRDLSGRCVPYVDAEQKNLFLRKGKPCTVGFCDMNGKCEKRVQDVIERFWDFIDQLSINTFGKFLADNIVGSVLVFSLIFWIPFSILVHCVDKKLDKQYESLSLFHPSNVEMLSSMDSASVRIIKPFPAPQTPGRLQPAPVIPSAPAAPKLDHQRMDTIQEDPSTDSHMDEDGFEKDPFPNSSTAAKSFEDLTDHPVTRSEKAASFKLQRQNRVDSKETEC
PLC-gamma1 inh: PLC-gamma1 (human) inhibition, primary screen | P19174 | purified PLC-gamma1, fluorogenic substrate, fluorescence | inhibition, % at 12.2 µM | hit rate 0.84% among 370,000; in the data active means inhibition above about 9.5%
DDE Tn7 FP inh: disrupts Tn7 cyclic peptide binding to fibrin D-Dimer-E complex | inhibition, % at 8.3 µM | AID 720508 | hit rate 0.13% among 370,000 | P02675 | FP displacement of FITC-Tn7 peptide from fibrin DD(E); 0% = median of compound wells per plate;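 active means inhibition above the mean of compounds falling within the control limits plus 3 SD of them, cut at about 14% in these data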
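assay system = human clot-derived fibrin DD(E) complex | quantity = Fibrin-DD(E) at 2 µM final | timing = 10 min preincubation, 3 h with tracer, room temperature | signal = fluorescence polarization | measure = percent inhibition | benchmarks = high control wells with 10 µM unlabelled Aha-Tn7 peptide (full inhibition) | replicates = singlicate testing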
ADAM10 inh: ADAM10 inhibition, QFRET primary screen; hit rate 0.62% among 370,000; O14672; AID 720582; inhibition, % at 7 µM; recombinant ADAM10, EDANS/DABCYL FRET peptide cleavage, 3 h;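 active means inhibition above a per-campaign cutoff equal to the mean of compounds falling between control-based bounds plus 3 SD, cut at about 20% in these data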
PLC-beta3 inh: blocks human PLC-beta3 enzyme activity. Q01970. Purified PLC-beta3, fluorogenic substrate, fluorescence. inhibition, % at 12.2 µM. hit rate 0.18% among 370,000. AID 720704; in the data active means inhibition above about 11%
DDE Tn6 FP inh: DD(E)-Tn6 binding inhibition, primary FP screen; inhibition, % at 8.3 µM; AID 720509; hit rate 0.21% among 370,000; P02675; Fibrin DD(E) TRITC-Tn6 fluorescence polarization displacement;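 active means inhibition above a per-campaign cutoff: mean of compounds within control limits plus 3 SD, cut at about 15% in these data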
ADAM10 ctr: counter-screen for ADAM17 exosite inhibitors: inhibitors of human ADAM10. shares compounds with ADAM17 inh. recombinant ADAM10, EDANS/DABCYL FRET peptide cleavage, 3 h. inhibition, % at 6.95 µM. AID 743256. hit rate 47% among 2,900;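 active means mean inhibition over the triplicate runs exceeds the activity threshold set in the earlier primary screen, cut at about 20% in these data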
ADAM17 confirm: human ADAM17 inhibition, confirmation. shares compounds with ADAM17 inh. recombinant ADAM17, EDANS/DABCYL QFRET peptide cleavage. inhibition, % at 6.95 µM. hit rate 65% among 2,900. AID 743257;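 active means mean inhibition across replicates above the hit cutoff set in the primary screen, cut at about 8.5% in these data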
Each line names hits and unclear results; the compound was inactive in the other large screens (follow-up assays come after a bar, where shown).

O=C(COC(=O)CNS(=O)(=O)c1cccc(Br)c1)Nc1ccccc1Sc1ccccc1	ADAM17 inh 9.9 | ADAM10 ctr 27 | ADAM17 confirm 15
C[C@]12CCC(=O)C=C1CC[C@@H]1[C@@H]2[C@@H](O)C[C@@]2(C)[C@H]1CC[C@]2(O)C(=O)COC(=O)CCC(=O)O	ADAM17 inh 8.8 | ADAM10 ctr inactive | ADAM17 confirm inactive
CN(CCC#N)C(=O)COC(=O)C1c2ccccc2Oc2ccccc21	none
O=C(NCCc1ccccc1)OCc1cn(Cc2cccc(F)c2F)nn1	none
Cc1ccccc1NC(=O)c1cc(C(=O)c2cc(Cl)ccc2O)cn(-c2ccccc2C)c1=O	ADAM17 inh 9.7 | ADAM10 ctr inactive | ADAM17 confirm inactive
O=C(Nc1ccccc1N1CCCC1)c1cc(Cl)ccc1Cl	none
COc1ccc(OC)c(NCCN2C(=O)c3ccccc3C2=O)c1	none
O=C(C1CCN(c2ncnc3c2sc2cccc(F)c23)CC1)N1CCN(Cc2ccc(F)cc2)CC1	none
O=C(NC1=N[C@@]2(C=C3CCCCC3n3c(=O)n(-c4ccccc4)c(=O)n32)CN1Cc1ccccc1)c1ccccc1 (some centres undefined)	none
CCN(CC)S(=O)(=O)c1ccc(OC)c(NC(=O)c2ccc(OC)c([N+](=O)[O-])c2)c1	ADAM17 inh 13.3 | ADAM10 ctr inactive | ADAM17 confirm inactive
CCC[C@H]1[C@@H](NS(=O)(=O)c2ccccc2[N+](=O)[O-])CC[C@@]23CCCN2C(=O)CCC[C@@H]13	none
O=C(OC1CCCCC1)c1ccc(NC(=O)c2ccco2)cc1	ADAM17 inh 12 | ADAM10 ctr 21 | ADAM17 confirm 12
O=C(CSC1CC(=O)N(CCc2ccccc2)C1=O)Nc1ccc(Br)cc1 (centres undefined)	ADAM17 inh 9.3 | ADAM10 ctr inactive | ADAM17 confirm inactive
O=C(NCc1ccccc1)c1onc(CSc2ccccc2)c1C(=O)NCc1ccccc1	none
COc1ccccc1NC(=S)N(CCCN1CCOCC1)Cc1cn(C)c2ccccc12	none
COC(=O)[C@]12CCCCC=C1N(Cc1cccc3ccccc13)C(=O)[C@H](CC(=O)NCc1cccc3ccccc13)C2	ADAM17 inh 12 | ADAM10 ctr 23 | ADAM17 confirm 12
COc1cc2c(cc1NC(=O)COC(=O)[C@@H](NS(=O)(=O)c1ccccc1)C(C)C)oc1ccccc12	ADAM17 inh 10.5 | ADAM10 ctr inactive | ADAM17 confirm inactive
ON=C(c1ccccc1)c1ccc2c3c(cccc13)CC2	ADAM17 inh 12 | ADAM10 ctr 20 | ADAM17 confirm 9.0
CCc1cc(-c2n[nH]c(C)c2-c2ccccc2Cl)c(O)cc1OC	ADAM17 inh 8.7 | ADAM10 ctr 32.3 | ADAM17 confirm 15.7
Cc1ccc(-n2c(COc3ccccc3)nnc2SCC(=O)Nc2ccccc2-c2ccccc2)cc1	ADAM17 inh 8.9 | ADAM10 ctr 32 | ADAM17 confirm 16
Cc1ccc(-c2nnc(SCC(=O)NC3CC3)n2N)cc1	none
CCN(CC)C(=O)N1CCC(NC(=O)Cc2ccccc2)CC1	ADAM17 inh 9.4 | ADAM10 ctr inactive | ADAM17 confirm inactive
CC(C)[C@H](NC(=O)OCc1ccccc1)C(=O)OCC(=O)NC1CCCCC1	none
CCOc1ccc(NC(=O)C(C)Sc2nnc(C)n2C)cc1 (centres undefined)	none
CC(C)(C)[C@@H]1COC(=O)[C@H](Cc2ccc(F)cc2)CC/C=C\C[C@H](CC(=O)N(CCO)Cc2ccccc2)C(=O)N1	ADAM17 inh 11 | ADAM10 ctr inactive | ADAM17 confirm inactive
COC(=O)C1=C(C)NC(=O)NC1c1ccc2c(c1)OCO2 (centres undefined)	none
Cc1ccc(NC(=O)c2ccc(Nc3c([N+](=O)[O-])cc([N+](=O)[O-])cc3[N+](=O)[O-])cc2)cc1	ADAM17 inh 10 | ADAM10 ctr 23 | ADAM17 confirm 12
COc1ccccc1C1N(c2ccc(Cl)cc2)C(=O)C2CCCN21 (centres undefined)	ADAM17 inh 9.8 | ADAM10 ctr inactive | ADAM17 confirm inactive
CCC/C=C/c1ccc(CN2C(C(C)C)C(=O)N(Cc3cn(CCC4OCCO4)nn3)CCS2(=O)=O)cc1 (centres undefined)	ADAM17 inh 11 | ADAM10 ctr 30 | ADAM17 confirm 17
O=C(C1CCC1)n1ccc2ccc(-c3ccc4ccn(Cc5ccccc5)c4c3)cc21	none
Nc1nnc(CCCCCCCCCCc2nnc(N)s2)s1	none
Cc1ccc(NC(=O)CSc2nnc(-c3n[nH]c4ccccc34)n2-c2ccccc2)c(C)c1	ADAM17 inh 9.3 | ADAM10 ctr inactive | ADAM17 confirm 10
O=C(NCCc1ccccc1)OCc1cn(Cc2cccc(C(F)(F)F)c2)nn1	none
O=C(Nc1nc(-c2ccccc2)cs1)c1ccc(S(=O)(=O)N2CCc3ccccc32)cc1	ADAM17 inh 9.7 | ADAM10 ctr inactive | ADAM17 confirm 9.7
COc1ccc(C)cc1S(=O)(=O)N(C)CC(=O)Nc1ccc2c(c1)OCO2	ADAM17 inh 10 | ADAM10 ctr inactive | ADAM17 confirm inactive
COc1cc(OC)cc(C(=O)N[C@H](C(=O)OCC(=O)Nc2ccc(OC)c(OC)c2)C(C)C)c1	none
Nc1[nH]c(C(=O)c2ccc(Br)cc2)c(-c2ccc(Cl)cc2[N+](=O)[O-])c1C(=O)NCCc1c[nH]c2ccccc12	ADAM17 inh 9.3 | ADAM10 ctr inactive | ADAM17 confirm 14
O=C(c1cncnc1)N1CCC(n2nnc3ncccc32)CC1	none
COc1ccccc1OCCNC(=O)CN1C(=O)NC2(CCCC2)C1=O	ADAM17 inh 9.3 | ADAM10 ctr inactive | ADAM17 confirm inactive
CC(=O)NC(c1ccc(C)cc1)c1cc(Cl)c2cccnc2c1O (centres undefined)	none
C=CCC[C@@H](Cc1ccc(F)cc1)C(=O)OC[C@@H](Cc1c[nH]c2ccccc12)NC(=O)[C@@H](CC=C)CC(=O)N(CCO)Cc1ccccc1	ADAM17 inh 9.5 | ADAM10 ctr 36.8 | ADAM17 confirm 21.2
Cc1ccc(S(=O)(=O)CNC(=S)c2cccc(Cl)c2)cc1	ADAM17 inh 11 | ADAM10 ctr 48 | ADAM17 confirm 26
